A selection: hits, their analogues and other compounds. The true share with any hit is near 1.6%.
PHOSPHO1 inh = PHOSPHO1 (human) inhibition. AID 1565. inhibition, % at 13.3 µM. recombinant PHOSPHO1, absorbance phosphatase assay. 290,000 compounds, 1.1% hits; in the data active = inhibition above about 60%
ABCG2 inh = blocks JC-1 efflux by human ABCG2 transporter; IgMXP3 cells, flow cytometry; inhibition, % at 6.6 µM; 190,000 compounds, 0.1% hits; AID 1325;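 active = inhibition above 80%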;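 also: 0% = DMSO and 100% = nicardipine control wells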
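Measure – % inhibition of efflux relative to nicardipine and DMSO · Test system – ABCG2 IgMXP3 and barcoded ABCB1 CCRF-Adr cell mix · Control set – nicardipine as high control, DMSO as low control · Compound – one concentration, 6.6 µM final · Signal – flow cytometry of retained JC-1 fluorescence · Timing – 10 min exposure at 25 °C with rotation, no wash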
NCF1 inh = blocks human p47phox regulatory protein of NADPH oxidases. p47phox/p22phox peptide binding, fluorescence polarization, 2 h. inhibition, % at 24.7 µM. 220,000 compounds, 0.53% hits. AID 1274;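 active = inhibition above about 30%, limit read from the data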;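 also: 0% = p47phox with labelled peptide and 100% = labelled peptide alone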
ABCB1 block = human ABCB1 inhibition, ABCG2 as counter-screen. inhibition, % at 6.6 µM. AID 1326. CCRF-Adr cells, JC-1 efflux, flow cytometry. P08183. 190,000 compounds, 0.067% hits; in the data active = inhibition above about 40%;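 also: 0% = vehicle and 100% = reference inhibitor; higher value means more JC-1 retained so stronger ABCB1 efflux block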
HSV replic up = increases HSV replication in cells. 220,000 compounds, 0.005% hits. maximum fold increase. HSV replication augmentation in cells, fold increase; in the data active = maximum fold increase above about 1.5; inconclusive = no clear call, values can overlap the other calls; tested in PC3 cells
PKD1 kinase inh = blocks activity of human protein kinase D1 | Q15139 | PKD1 kinase fluorescence polarization assay | inhibition, % (concentration not given with the values) | 200,000 compounds, 0.056% hits; in the data active = inhibition above about 50%
Target sequence (Q15139 whole entry, looked up): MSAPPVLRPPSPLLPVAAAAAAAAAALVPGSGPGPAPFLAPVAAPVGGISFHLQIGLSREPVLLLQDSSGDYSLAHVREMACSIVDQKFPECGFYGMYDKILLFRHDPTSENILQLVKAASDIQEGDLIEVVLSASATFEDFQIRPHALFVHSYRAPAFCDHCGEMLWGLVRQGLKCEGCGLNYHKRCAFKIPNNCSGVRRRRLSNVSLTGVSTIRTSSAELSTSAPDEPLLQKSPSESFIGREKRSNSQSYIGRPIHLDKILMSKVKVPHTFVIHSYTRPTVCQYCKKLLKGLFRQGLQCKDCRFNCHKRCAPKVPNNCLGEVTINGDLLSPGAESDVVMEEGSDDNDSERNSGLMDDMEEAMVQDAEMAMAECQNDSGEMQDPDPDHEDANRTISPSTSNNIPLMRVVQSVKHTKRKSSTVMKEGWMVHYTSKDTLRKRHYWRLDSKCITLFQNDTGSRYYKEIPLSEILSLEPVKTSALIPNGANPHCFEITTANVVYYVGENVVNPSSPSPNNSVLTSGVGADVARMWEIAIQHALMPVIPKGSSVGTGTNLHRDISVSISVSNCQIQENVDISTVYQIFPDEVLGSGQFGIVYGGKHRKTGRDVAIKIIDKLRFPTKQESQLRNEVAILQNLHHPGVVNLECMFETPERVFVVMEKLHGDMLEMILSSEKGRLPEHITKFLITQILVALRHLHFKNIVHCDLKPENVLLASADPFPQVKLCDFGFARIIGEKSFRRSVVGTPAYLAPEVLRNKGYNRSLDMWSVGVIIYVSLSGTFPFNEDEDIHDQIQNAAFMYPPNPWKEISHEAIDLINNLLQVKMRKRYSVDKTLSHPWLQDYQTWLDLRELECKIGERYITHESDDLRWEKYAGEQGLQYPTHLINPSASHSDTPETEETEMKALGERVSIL
The depositor's hits bear a star; i = inactive; ? = inconclusive; . = no result shown.

SMILES	PHOSPHO1 inh	ABCG2 inh	NCF1 inh	ABCB1 block	HSV replic up	PKD1 kinase inh
CCC(C(=O)OCC(=O)Nc1cc(Cl)cc(Cl)c1)c1ccccc1 (stereo not drawn)	-7	0	2	0	i	8
CCCCn1c(SCN2C(=O)c3ccccc3C2=O)nc2cc(S(N)(=O)=O)ccc21	90*	2	-17	1	i	-4
CCOC(=O)c1c(S(=O)(=O)N2CCCC(C(=O)Nc3ccc(C)cn3)C2)c(C)n(C)c1C (stereo not drawn)	64*	.	.	.	.	.
N#Cc1c2n(c(=S)n(-c3ccccc3)c1=O)CCCCC2	64*	0	-9	0	i	-10
Cc1ccc(NC(=S)N(CCCN2CCCC2)Cc2cccn2Cc2ccc(Cl)cc2)cc1Cl	-13	7	35*	5	.	7
COc1cccc(N2[C@@H](CC(C)=O)c3ccc(/C=C/C(C)=O)cc3S2(=O)=O)c1	.	.	.	.	i	.
COc1cccc2c1C(=O)c1c(O)c3c(c(O)c1C2=O)C[C@@](O)(C(=O)CO)C[C@@H]3O[C@H]1C[C@H](N)[C@H](O)[C@H](C)O1	-11	.	-253	.	.	75*
CCCCCCn1nc(C(=O)OCC(=O)c2c(N)n(C)c(=O)n(C)c2=O)c2ccccc2c1=O	61*	0	-11	0	i	2
CC(C)(C)C1CCc2c(sc(N)c2C(N)=O)C1 (stereo not drawn)	83*	9	-15	0	i	-2
Cc1cc(C)c(NC(=O)Cn2nnc(C(=O)NCc3ccc4c(c3)OCO4)c2N)c(C)c1	43	.	.	.	.	.
COc1ccc(C2/C(=C(/O)c3ccc4c(c3)CC(C)O4)C(=O)C(=O)N2CCCN2CCOCC2)cc1 (stereo not drawn)	29	.	.	.	.	.
Nc1ccc(C(=O)OCc2ccncc2)cc1[N+](=O)[O-]	32	15	-6	1	i	1
O=C(NC1CCCCC1)C(c1ccccc1F)N(C(=O)c1csnn1)C1CCCC1 (stereo not drawn)	-17	.	.	.	.	.
CCN(c1ccc(OC)cc1)S(=O)(=O)c1nnc(NC(=O)c2ccccc2Cl)s1	18	.	.	.	.	.
Cc1ccc(NC(=O)O/N=C/c2c(C)nn(C(C)(C)C)c2C)cc1Cl	21	.	132*	.	i	.
Cc1cc(C)c2nc(C(F)(F)F)nc(N3CC(C)OC(C)C3)c2c1 (stereo not drawn)	7	8	45*	1	.	6
CS(=O)(=O)N(CC(=O)N/N=C/c1cccc2c1OCCO2)c1ccccc1Br	60*	3	-10	0	i	12
O=c1[nH]sc2ccccc12	12	-1	5	0	i	2
CC(C)(C)C1=CC=C(C(C)(C)C)C(=O)C1=O	67*	.	3	.	i	.
Cc1cc2c(cc(C(=O)OC(C(=O)NCc3ccco3)C(C)C)n2C)o1 (stereo not drawn)	66*	4	-16	1	i	-5
Clc1cccc(OCc2nc(-c3ccncc3)n[nH]2)c1	-1	28	-2	0	i	8
COc1ccc2c(-c3cc4ccc(OCc5ccc(F)cc5)cc4oc3=O)cc(=O)oc2c1	2	-4	37*	-1	i	-19
O=C(O)CSc1nnc(CSc2nc3ccccc3s2)n1-c1ccccc1	-49	0	-2	0	i	1
O=C1CCCC(O)=C1N=Nc1ccc2c(c1)OCO2	24	11	-42	1	i	11
CC(=O)Nc1ccc(C(=O)NC(C)c2ccc(-n3ccnc3)cc2)cc1 (stereo not drawn)	68*	.	.	.	.	.
SMILES	PHOSPHO1 inh	ABCG2 inh	NCF1 inh	ABCB1 block	HSV replic up	PKD1 kinase inh
Cc1ccc(NC(=O)C/C(N)=N/O)cc1C	69*	0	-3	0	i	13
CC[n+]1c(/C=C/Nc2ccccc2)oc2ccccc21	101*	1	-3	0	i	-3
CCCCC(=O)Nc1cnc(NC(=O)c2cccs2)cc1C	24	.	.	.	.	.
FC(F)(F)c1cccc(NC(=S)N(CCCN2CCCC2)Cc2cccn2Cc2ccc(Cl)cc2)c1	-31	6	35*	3	i	-5
O=C1c2ccccc2C(=O)c2c1oc(C(F)(F)F)c2C(=O)c1ccccc1	106*	1	-8	1	i	-11
Cc1nc(N)sc1-c1csc(N(C)c2ccc(O)cc2)n1	85*	7	4	0	i	1
O=C(CC1C(=O)NCCN1Cc1ccc(F)cc1)NC1CCCCCCC1 (stereo not drawn)	65*	.	.	.	.	.
CCOC(=O)C1=C(C)N(c2ccc(C)cc2)C(=O)/C1=C\c1ccc(O)c(OC)c1	12	.	-13	.	i	.
COc1ccccc1/C=C/C=N/n1c(-c2n[nH]c3c2CCC3)n[nH]c1=S	23	.	-15	.	i	.
Nc1nnc(SCC(=O)c2cccc([N+](=O)[O-])c2)s1	-17	13	8	0	i	0
Cc1cccc(CS(=O)(=O)Cc2ccc(C(=O)NC3CCCCC3)o2)c1	30	.	.	.	.	.
COCCn1nnnc1C(C(C)C)N1CCSCC1 (stereo not drawn)	22	4	6	0	i	-2
CC(=O)C1=C(C)Nc2cc(C(F)(F)F)ccc2S1	96*	2	-15	0	i	-16
CCOC(=O)CSC1=C(C#N)C(c2ccc(F)cc2)C(C(C)=O)=C(C)N1 (stereo not drawn)	79*	3	-12	-3	.	-12
O=C(Cn1cccc1C(=O)c1ccccc1)NCc1ccc2c(c1)OCO2	5	3	-2	1	i	-7
CN(CC(=O)Nc1ccccc1Br)C(=O)C(Cc1ccccc1)NC(=O)c1ccccc1 (stereo not drawn)	13	.	.	.	.	.
CC(=O)Nc1ccc(N=Cc2c(O)c3ccccc3oc2=O)cc1	24	.	.	.	.	.
COCCn1c(C)cc(C(=O)CSc2ccc3ccccc3n2)c1C	69*	5	-17	1	i	-2
Cc1ccc(-n2c(-c3cc(-c4ccco4)[nH]n3)n[nH]c2=S)c(Br)c1	19	.	-17	.	i	.
CCOC(=O)c1ccc(Cl)c(NC(=O)c2ccc(-c3ccccc3)cc2)c1	66*	2	4	0	i	-3
COc1ccc(CC(=O)NCc2nnc(SCC(=O)Nc3ccc(OC)cc3)n2C)cc1	66*	1	-9	0	i	-5
Cc1ccc2[nH]c(=O)c(NC(N)=S)nc2c1	-40	4	-11	0	i	2
CCn1ccnc1CN(C)Cc1nc(Cc2cccc(C(F)(F)F)c2)no1	30	0	1	0	i	-4
O=C(Cn1ncc2c3ccccc3n(Cc3cccc(Cl)c3)c2c1=O)NCc1ccccn1	38	.	.	.	.	.
COc1ccc(Cl)cc1NC(=S)N1CCN(C(=O)C2CCCO2)CC1 (stereo not drawn)	40	6	-9	2	i	2
N#Cc1cccc(NC(=O)CNC(=O)Cc2ccccc2)c1	23	.	.	.	.	.
COCCn1nnnc1CN(CCc1ccccc1)Cc1cc2ccc(C)cc2[nH]c1=O	66*	7	-13	2	i	-3
CCOC(=O)c1c(O)cc(C)[nH]c1=O	20	.	5	.	i	.
CCOc1ccc(-c2nnc(SCc3nnc(-c4ccccc4)o3)n2-c2ccccc2F)cc1	73*	7	-21	2	i	1

Source: PubChem BioAssay (several laboratories)
